Source: ChEMBL document CHEMBL1148541, “Biological evaluation of 1-alkyl-3-phenylthioureas as orally active HDL-elevating agents” (Bioorg Med Chem Lett, 2006)

Experiments:
[1] = organism: Rattus norvegicus; assay: Increase in liver enzyme Alkaline phosphatase; type: functional; design: concentration or dose not given beside the values
[2] = organism: Rattus norvegicus; assay: Increase in liver enzyme Aspartate aminotransferase; type: functional; design: concentration or dose not given beside the values
[3] = test system: Rattus norvegicus; assay: Increase of HDL level in cholesterol-fed male rats by ultracentrifugation method at 63 mg/kg/day relative to control; type: functional
Method in brief: (§1)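 Cholesterol-fed male Sprague–Dawley rats, six per group, given drug in the diet ad libitum for 8 days. Serum lipoproteins separated by classical ultracentrifugation and HDL cholesterol measured by an enzymatic colorimetric method. Expressed as % change versus untreated controls, with significance set at p < 0.05.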

[4] = molecular target: T1, Peroxisome proliferator-activated receptor delta (Homo sapiens, UniProt Q03181); assay: Activity against PPAR-delta
T1 sequence (Q03181 whole entry): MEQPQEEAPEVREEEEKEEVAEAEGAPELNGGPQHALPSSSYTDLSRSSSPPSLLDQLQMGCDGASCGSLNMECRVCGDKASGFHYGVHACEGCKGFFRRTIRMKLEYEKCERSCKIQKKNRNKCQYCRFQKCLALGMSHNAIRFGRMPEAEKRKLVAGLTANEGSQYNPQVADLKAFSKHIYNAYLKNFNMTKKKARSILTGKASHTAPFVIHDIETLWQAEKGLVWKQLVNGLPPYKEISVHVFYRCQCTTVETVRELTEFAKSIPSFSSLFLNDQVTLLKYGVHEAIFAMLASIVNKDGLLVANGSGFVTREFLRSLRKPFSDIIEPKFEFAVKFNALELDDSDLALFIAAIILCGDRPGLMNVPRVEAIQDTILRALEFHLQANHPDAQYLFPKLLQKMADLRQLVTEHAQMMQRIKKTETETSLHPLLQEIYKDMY

[5] = test system: Rattus norvegicus; assay: Increase of total cholesterol level in cholesterol-fed male rats at 63 mg/kg/day relative to control; type: functional
Method in brief: (§2)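 Dietary (ad libitum) dosing of groups of six male Sprague–Dawley rats on a cholesterol diet for 8 days. Serum total cholesterol was quantitated enzymatically by a colorimetric method and expressed as % change relative to untreated controls, with significance at p < 0.05.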

[6] = test system: Rattus norvegicus; assay: Increase of HDL level in cholesterol-fed male rats by FPLC method at 63 mg/kg/day relative to control; type: functional
Method in brief: (§3)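 Groups of six male Sprague–Dawley rats on a cholesterol diet received drug in the diet, ad libitum, for 8 days. Serum lipoproteins separated by FPLC, adapted for robotic automation, and cholesterol quantitated enzymatically by colorimetry. HDL given as % change versus untreated controls, with significance set at p < 0.05.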

[7] = test system: Rattus norvegicus; assay: Weight gain in cholesterol-fed male rats at 63 mg/kg/day relative to control; type: functional
Method in brief: (§4)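 Groups of six male Sprague–Dawley rats on a cholesterol diet received the compound in the diet, ad libitum, over 8 days. Body weight gain is reported as % change relative to untreated controls.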

[8] = test system: Rattus norvegicus; assay: Increase of Apolipoprotein A-I level in cholesterol-fed male rats at 63 mg/kg/day relative to control; type: functional
Method in brief: (§5)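 Drug mixed into diet, fed ad libitum for 8 days to groups of six male Sprague–Dawley rats on a cholesterol diet. Serum Apo A-I measured by SDS–polyacrylamide gel electrophoresis or by rat competition ELISA. Reported as % change versus untreated controls, with significance set at p < 0.05.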

[9] = molecular target: T2, Peroxisome proliferator-activated receptor alpha (Rattus norvegicus, UniProt P37230); assay: Activity against PPAR-alpha
T2 sequence (P37230 whole entry): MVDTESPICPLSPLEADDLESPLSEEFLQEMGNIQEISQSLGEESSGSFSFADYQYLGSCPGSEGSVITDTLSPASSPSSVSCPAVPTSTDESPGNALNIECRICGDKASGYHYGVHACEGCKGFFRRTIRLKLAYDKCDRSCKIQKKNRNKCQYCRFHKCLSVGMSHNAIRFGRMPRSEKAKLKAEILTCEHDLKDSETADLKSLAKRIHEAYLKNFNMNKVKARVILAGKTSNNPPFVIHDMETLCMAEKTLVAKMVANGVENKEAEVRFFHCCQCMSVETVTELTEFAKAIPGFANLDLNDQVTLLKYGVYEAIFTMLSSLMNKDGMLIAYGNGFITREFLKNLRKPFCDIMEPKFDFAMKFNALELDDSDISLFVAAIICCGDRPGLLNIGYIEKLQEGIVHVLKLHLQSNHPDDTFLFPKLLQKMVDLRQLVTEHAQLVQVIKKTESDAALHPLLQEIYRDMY

[10] = test system: Rattus norvegicus; assay: Triglyceride level in cholesterol-fed male rats at 63 mg/kg/day relative to control; type: functional
Method in brief: (§6)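 Male Sprague–Dawley rats on a cholesterol diet, in groups of six, received the compound in the diet ad libitum for 8 days. Serum triglycerides are expressed as % change relative to untreated controls, with significance at p < 0.05 versus controls.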

[11] = test system: Rattus norvegicus; assay: Weight gain in cholesterol-fed male rats at 78 mg/kg/day relative to control; type: functional; method in brief: as §4
[12] = test system: Rattus norvegicus; assay: Triglyceride level in cholesterol-fed male rats at 78 mg/kg/day relative to control; type: functional; method in brief: as §6
[13] = test system: Rattus norvegicus; assay: Increase of Apolipoprotein A-I level in cholesterol-fed male rats at 78 mg/kg/day relative to control; type: functional; method in brief: as §5
[14] = test system: Rattus norvegicus; assay: Increase of HDL level in cholesterol-fed male rats by ultracentrifugation method at 78 mg/kg/day relative to control; type: functional
Method in brief: (§7)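 Compound given in the diet, ad libitum, to groups of six male Sprague–Dawley rats on a cholesterol diet for 8 days. Serum lipoproteins were separated by classical ultracentrifugation, and HDL cholesterol was quantitated by an enzymatic colorimetric method. Results are reported as % change relative to untreated controls, with significance at p < 0.05 versus controls.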

[15] = test system: Rattus norvegicus; assay: Increase of HDL level in cholesterol-fed male rats by FPLC method at 78 mg/kg/day relative to control; type: functional; method in brief: as §3
[16] = test system: Rattus norvegicus; assay: Increase of total cholesterol level in cholesterol-fed male rats at 78 mg/kg/day relative to control; type: functional; method in brief: as §2
[17] = test system: Rattus norvegicus; assay: Increase of Apolipoprotein A-I level in cholesterol-fed male rats at 79 mg/kg/day relative to control; type: functional; method in brief: as §5
[18] = test system: Rhesus monkey; assay: Increase of HDL cholesterol in chow-fed rhesus monkey at 12 mg/kg/day; type: functional, Macaca mulatta
[19] = test system: Cynomolgus monkey; assay: Increase of HDL cholesterol in chow-fed cynomolgus monkey at 12 mg/kg/day; type: functional, Macaca fascicularis
[20] = test system: Rattus norvegicus; assay: Increase of HDL level in cholesterol-fed male rats by FPLC method at 79 mg/kg/day relative to control; type: functional; method in brief: as §3
[21] = test system: Rattus norvegicus; assay: Triglyceride level in cholesterol-fed male rats at 79 mg/kg/day relative to control; type: functional; method in brief: as §6
[22] = test system: Rattus norvegicus; assay: Weight gain in cholesterol-fed male rats at 79 mg/kg/day relative to control; type: functional; method in brief: as §4
[23] = test system: Rattus norvegicus; assay: Increase of total cholesterol level in cholesterol-fed male rats at 79 mg/kg/day relative to control; type: functional; method in brief: as §2
[24] = test system: Canis familiaris; assay: Increase of HDL cholesterol in normal-fed dog at 35 mg/kg/day; type: functional, Canis lupus familiaris
[25] = test system: Rattus norvegicus; assay: Increase of HDL cholesterol in normal-fed rat at 80 mg/kg/day; type: functional
[26] = test system: Hamster; assay: Increase of HDL cholesterol in normal-fed hamster at 52 mg/kg/day; type: functional, Cricetulus griseus
[27] = test system: Rattus norvegicus; assay: Increase of HDL level in cholesterol-fed male rats by ultracentrifugation method at 79 mg/kg/day relative to control; type: functional; method in brief: as §7
[28] = test system: Hamster; assay: Increase of HDL cholesterol in chow-fed hamster at 64 mg/kg/day; type: functional, Cricetulus griseus
[29] = test system: Rattus norvegicus; assay: Increase of HDL level in cholesterol-fed male rats by ultracentrifugation method at 55 mg/kg/day relative to control; type: functional; method in brief: as §1
[30] = test system: Rattus norvegicus; assay: Weight gain in cholesterol-fed male rats at 55 mg/kg/day relative to control; type: functional; method in brief: as §4
[31] = test system: Rattus norvegicus; assay: Increase of total cholesterol level in cholesterol-fed male rats at 55 mg/kg/day relative to control; type: functional; method in brief: as §2
[32] = test system: Rattus norvegicus; assay: Increase of HDL level in cholesterol-fed male rats by FPLC method at 55 mg/kg/day relative to control; type: functional; method in brief: as §3
[33] = test system: Rattus norvegicus; assay: Increase of Apolipoprotein A-I level in cholesterol-fed male rats at 55 mg/kg/day relative to control; type: functional; method in brief: as §5
[34] = test system: Rattus norvegicus; assay: Triglyceride level in cholesterol-fed male rats at 55 mg/kg/day relative to control; type: functional; method in brief: as §6
[35] = test system: Rattus norvegicus; assay: Increase of HDL level in cholesterol-fed male rats by FPLC method at 62 mg/kg/day relative to control; type: functional; method in brief: as §3
[36] = test system: Rattus norvegicus; assay: Increase of Apolipoprotein A-I level in cholesterol-fed male rats at 62 mg/kg/day relative to control; type: functional; method in brief: as §5
[37] = test system: Rattus norvegicus; assay: Weight gain in cholesterol-fed male rats at 62 mg/kg/day relative to control; type: functional; method in brief: as §4
[38] = test system: Rattus norvegicus; assay: Triglyceride level in cholesterol-fed male rats at 62 mg/kg/day relative to control; type: functional; method in brief: as §6
[39] = test system: Rattus norvegicus; assay: Increase of HDL level in cholesterol-fed male rats by ultracentrifugation method at 62 mg/kg/day relative to control; type: functional; method in brief: as §1
[40] = test system: Rattus norvegicus; assay: Increase of total cholesterol level in cholesterol-fed male rats at 62 mg/kg/day relative to control; type: functional; method in brief: as §2
[41] = organism: Rattus norvegicus; assay: Increase in liver enzyme Alanine aminotransferase; type: functional

`CC[C@@H]1CCCCN1/C(S)=N/c1cc(Cl)ccc1C` showed an Activity [1] of 105%, an Activity [2] of 80% and an Activity [3] of 129%. The EC50 [4] was > 100 µM, the Activity [5] was 167% and the Activity [6] was 614%. The Activity [7] was -105%, the Activity [8] was 30% and the EC50 [9] was > 100 µM. The Activity [10] was -54%.

Work on `CCC/N=C(\S)Nc1cc(Cl)ccc1OC` yielded an Activity [1] of 44%, an Activity [11] of -6% and an Activity [12] of -43%. For the same molecule, the Activity [13] was 58%, the Activity [14] was 99% and the Activity [15] was 97%. For the same molecule, the Activity [16] was 49%.

`Cc1ccc(Cl)cc1N/C(S)=N/CC(C)C` was tested, and the EC50 [4] was > 100 µM, the Activity [17] was 77% and the Activity [18] was 75%. For the same molecule, the Activity [19] was 100%, the Activity [20] was 260% and the Activity [21] was -54%. It also gave an Activity [22] of -12%, an Activity [23] of -11% and an Activity [24] of 50%. For the same molecule, the Activity [25] was 75%, the Activity [26] was 44% and the Activity [27] was 104%. The Activity [28] was 15% and the EC50 [9] was > 100 µM.

`CCC/N=C(\S)Nc1cc(Br)ccc1C` gave an Activity [1] of 44%, an Activity [3] of 142% and an Activity [5] of 47%. For the same molecule, the Activity [6] was 306%, the Activity [7] was -29% and the Activity [8] was 46%. It also gave an Activity [10] of -53%.

In the case of `CCC/N=C(\S)Nc1cc(Cl)ccc1C`, the Activity [29] is reported as 83%, the EC50 [4] is reported as > 100 µM and the Activity [30] is reported as -78%. For the same molecule, the Activity [31] was 6%, the Activity [32] was 292% and the Activity [33] was 54%. For the same molecule, the EC50 [9] was > 100 µM and the Activity [34] was -54%.

`CC[C@H]1CCCCN1/C(S)=N/c1cc(Cl)ccc1C` was tested, and the Activity [1] was 129%, the Activity [35] was 404% and the Activity [36] was 39%. The Activity [2] was 85%, the EC50 [4] was > 100 µM and the Activity [37] was -88%. For the same molecule, the Activity [38] was -56%, the Activity [39] was 124% and the EC50 [9] was > 100 µM. It also gave an Activity [40] of 126%.

For `CCCC/N=C(\S)Nc1cc(Cl)ccc1C`, the Activity [1] was 44%, the Activity [29] was 100% and the Activity [2] was 79%. The Activity [30] was -53%, the Activity [31] was 39% and the Activity [32] was 203%. The Activity [41] was 93%, the Activity [33] was 38% and the Activity [34] was -44%.
